Test results reported in ChEMBL document CHEMBL4033710, “Synthesis and biological evaluation of kresoxim-methyl analogues as novel inhibitors of hypoxia-inducible factor (HIF)-1 accumulation in cancer cells” (Bioorg Med Chem Lett, 2017).
Active and inactive are the calls of the source. No cut-off for these calls is given here.

Legend:
Assay type in all cases: functional, cell-based
HCT-116 [1] = test: Increase in intracellular oxygen content in human HCT116 cells at 5 uM after 6 hrs under hypoxic-condition by mono azo rhodamine/Nuclear-ID Red DNA staining based fluorescence assay
In short: (§1)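 HCT116 cells treated with compound for 6 h under hypoxia and loaded with the hypoxia-sensitive probe mono azo rhodamine (MAR). MAR fluoresces when its azo group is reduced in hypoxia. Nuclei were counterstained with NUCLEAR-ID Red. The value is the MAR/NUCLEAR-ID fluorescence intensity ratio, compared against a hypoxia control by significance testing.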

HCT-116 [2] = test: Inhibition of hypoxia-induced HIF1-alpha accumulation in human HCT116 cells after 6 hrs by immunoblot analysis
In short: (§2)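 HCT116 cells incubated under hypoxia for 6 h with each compound. HIF-1α protein was detected by immunoblot with specific antibodies, using β-tubulin as loading reference.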

HCT-116 [3] = test: Cytotoxicity against human HCT116 cells at 0.625 to 10 uM after 72 hrs under hypoxic condition by methylene blue staining based assay
HCT-116 [4] = test: Cytotoxicity against human HCT116 cells after 72 hrs by methylene blue staining based assay; conditions: HCT-116, 72 h
In short: (§3)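 HCT116 cells exposed to each analogue for 72 h. Viability read out by methylene blue staining.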

HCT-116 [5] = test: Inhibition of hypoxia-induced HIF1-alpha accumulation in human HCT116 cells at 5 uM after 6 hrs by immunoblot analysis; in short: as §2
HCT-116 [6] = test: Cytotoxicity against human HCT116 cells at 0.625 to 10 uM after 72 hrs by methylene blue staining based assay; in short: as §3
HCT-116 [7] = test: Increase in intracellular oxygen content in human HCT116 cells after 6 hrs under hypoxic-condition by mono azo rhodamine/ Nuclear-ID Red DNA staining based fluorescence assay; in short: as §1

SMILES	Activity (HCT-116 [1])	inhibition (HCT-116 [2])	Activity (HCT-116 [3])	IC50 (HCT-116 [4])	other results
CO/N=C(/C(=O)OC)c1ccccc1COc1cccc(OCc2ccccc2)c1	Active				
CO/N=C(\C)c1cccc(OCc2ccccc2/C(=N\OC)C(=O)OC)c1	Active				
CO/N=C/c1cccc(OCc2ccccc2/C(=N\OC)C(=O)OC)c1	Active				
C=Cc1ccc(COc2cccc(OCc3ccccc3/C(=N\OC)C(=O)OC)c2)cc1	Active	Dose-dependent effect	Active	1260 nM	
CO/N=C(/C(=O)OC)c1ccccc1COc1cccc(OCC#N)c1	inactive		inactive		inhibition (HCT-116 [5]): inactive; Activity (HCT-116 [6]): inactive
CO/N=C/c1ccc(OC)c(OCc2ccccc2/C(=N\OC)C(=O)OC)c1	Active				
CO/N=C(/C(=O)OC)c1ccccc1COc1cccc(OCc2ccc(Cl)cc2)c1		Dose-dependent effect	Active	1620 nM	Activity (HCT-116 [7]): Dose-dependent effect
CO/N=C(/C(=O)OC)c1ccccc1COc1cccc(O)c1	Active				
CO/N=C(/C(=O)OC)c1ccccc1COc1cccc(OCc2cc(C(F)(F)F)cc(C(F)(F)F)c2)c1	Active	Dose-dependent effect	Active	1360 nM	
